Activity calls are given as the source filed them. No cut-off for these calls is given here.
How the values were obtained:
[1] = system: HEL; assay: Cytotoxicity against HEL cells assessed as reduction in cell growth after 3 days by coulter counter method; assay type: cell-based; settings: human, hel, 72 h
In short: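 HEL cells were seeded at 5 × 10³ cells/well and grown for 24 h, then given medium containing graded compound concentrations. After 3 days at 37 °C, cells were counted by Coulter counter.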

[2] = system: Human alphaherpesvirus 3; assay: Antiviral activity against wild type thymidine kinase-deficient Varicella-Zoster virus 07-1 infected in HEL cells assessed as inhibition of virus-induced plaque formation; assay type: functional, cell-based; settings: Human alphaherpesvirus 3, 07-1, HEL
In short: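 HEL fibroblast monolayers were infected with 20 PFU of VZV and kept with varying compound concentrations. Plaques were counted once formation was complete in untreated infected controls.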

[3] = system: Human alphaherpesvirus 2; assay: Antiviral activity against Herpes simplex virus 2 G infected in HEL cells assessed as inhibition of virus-induced cytopathic effect; assay type: functional, cell-based; settings: Human alphaherpesvirus 2, strain G
In short: (§1)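 Confluent cell monolayers were infected with 100 CCID50 of virus (1 CCID50 = dose infecting 50% of cultures) and incubated with varying compound concentrations. Cytopathicity was scored once complete in untreated infected controls.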

[4] = system: Vaccinia virus; assay: Antiviral activity against Vaccinia virus Lederle infected in HEL cells assessed as inhibition of virus-induced cytopathic effect; assay type: functional, cell-based; settings: Orthopoxvirus vaccinia
[5] = system: Human alphaherpesvirus 3; assay: Antiviral activity against wild type thymidine kinase expressing Varicella-Zoster virus Oka infected in HEL cells assessed as inhibition of virus-induced plaque formation; assay type: functional, cell-based; settings: Human alphaherpesvirus 3, Oka
In short: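 Confluent HEL cultures were inoculated with 20 PFU of VZV and incubated with varying compound concentrations. Plaques were counted once formation was complete in untreated infected controls.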

[6] = system: Human alphaherpesvirus 1; assay: Antiviral activity against thymidine kinase-deficient ACV-resistant Herpes simplex virus 1 KOS infected in HEL cells assessed as inhibition of virus-induced cytopathic effect; assay type: functional, cell-based; settings: Human alphaherpesvirus 1, KOS
[7] = system: Influenza B virus; assay: Antiviral activity against influenza B virus infected in HEL cells assessed as inhibition of virus-induced cytopathic effect; assay type: functional, cell-based
[8] = system: Sindbis virus; assay: Antiviral activity against Sindbis virus infected in African green monkey Vero cells assessed as inhibition of virus-induced cytopathic effect; assay type: functional; in short: as §1
[9] = system: Coxsackievirus B4; assay: Antiviral activity against Coxsackie virus B4 infected in human HeLA cells assessed as inhibition of virus-induced cytopathic effect; assay type: functional, cell-based; in short: as §1
[10] = system: Human betaherpesvirus 5; assay: Antiviral activity against Human cytomegalovirus Davis infected in HEL cells assessed as inhibition of virus-induced cytopathic effect; assay type: functional, cell-based; settings: Human betaherpesvirus 5, Davis; in short: as §1
[11] = system: Vesicular stomatitis virus; assay: Antiviral activity against Vesicular stomatitis virus infected in HEL cells assessed as inhibition of virus-induced cytopathic effect; assay type: functional, cell-based
[12] = system: Punta Toro virus; assay: Antiviral activity against Punta Toro virus infected in African green monkey Vero cells assessed as inhibition of virus-induced cytopathic effect; assay type: functional; in short: as §1
[13] = system: Human respirovirus 3; assay: Antiviral activity against Parainfluenza virus 3 infected in African green monkey Vero cells assessed as inhibition of virus-induced cytopathic effect; assay type: functional; in short: as §1
[14] = Antiviral activity against Respiratory syncytial virus A strain long infected in human HeLA cells assessed as inhibition of virus-induced cytopathic effect; assay type: functional, cell-based; in short: as §1
[15] = system: Influenza A virus H3N2; assay: Antiviral activity against Influenza A virus H3N2 infected in HEL cells assessed as inhibition of virus-induced cytopathic effect; assay type: functional, cell-based
[16] = system: Human betaherpesvirus 5; assay: Antiviral activity against Human cytomegalovirus AD169 infected in HEL cells assessed as inhibition of virus-induced cytopathic effect; assay type: functional, cell-based; settings: Human betaherpesvirus 5, AD169, HEL; in short: as §1
[17] = system: Influenza A virus; assay: Antiviral activity against Influenza A virus (H1N1) infected in HEL cells assessed as inhibition of virus-induced cytopathic effect; assay type: functional, cell-based
[18] = system: Feline coronavirus; assay: Antiviral activity against Feline coronavirus infected in CRFK cells assessed as inhibition of virus-induced cytopathic effect; assay type: functional, cell-based
[19] = system: Human alphaherpesvirus 1; assay: Antiviral activity against wild type Herpes simplex virus 1 KOS infected in HEL cells assessed as inhibition of virus-induced cytopathic effect; assay type: functional, cell-based; settings: Human alphaherpesvirus 1, KOS
[20] = system: Mammalian orthoreovirus 1; assay: Antiviral activity against Reovirus-1 infected in African green monkey Vero cells assessed as inhibition of virus-induced cytopathic effect; assay type: functional; in short: as §1
[21] = Selectivity index, ratio of CC50 for HEL cells to EC50 for wild type thymidine kinase expressing Varicella-Zoster virus Oka infected in HEL cells; assay type: toxicity, cell-based; settings: human, read-out: Ratio CC50/EC50
[22] = Selectivity index, ratio of CC50 for HEL cells to EC50 for wild type Herpes simplex virus 1 KOS infected in HEL cells; assay type: toxicity, cell-based; settings: human, read-out: Ratio CC50/EC50
In short: (§2)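 EC50 is the concentration halving cytopathicity in HEL cells infected with 100 CCID50 HSV. […] Cells were counted by Coulter counter, and CC50 was read from plots of cell number (% of untreated) versus concentration. SI = CC50/EC50.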

[23] = Selectivity index, ratio of CC50 for HEL cells to EC50 for thymidine kinase-deficient ACV-resistant Herpes simplex virus 1 KOS infected in HEL cells; assay type: toxicity, cell-based; settings: human, read-out: Ratio CC50/EC50; in short: as §2
[24] = Selectivity index, ratio of CC50 for HEL cells to EC50 for Herpes simplex virus 2 G infected in HEL cells; assay type: toxicity, cell-based; settings: human, read-out: Ratio CC50/EC50; in short: as §2
[25] = Selectivity index, ratio of CC50 for HEL cells to EC50 for wild type thymidine kinase-deficient Varicella-Zoster virus 07-1 infected in HEL cells; assay type: toxicity, cell-based; settings: human, read-out: Ratio CC50/EC50

Compound | CC50 [1] | EC50 [2] | EC50 [3] | EC50 [4] | EC50 [5] | EC50 [6] | Activity [7] | Activity [8] | Activity [9] | EC50 [10] | Activity [11] | Activity [12] | Activity [13] | Activity [14] | Activity [15] | EC50 [16] | Activity [17] | Activity [18] | EC50 [19] | Activity [20] | also measured
O=c1[nH]c(=O)n([C@H]2C[C@H](O)[C@@H](CO)O2)cc1/C=C/Br [BRIVUDINE] | 242 µM | 58.8 µM | 141 µM | 19.1 µM | 0.024 µM |  |  |  |  |  |  |  |  |  |  |  |  |  |  |  | 
CC(C)(C)C(=O)OCOP(=O)(O)COCCOc1cc(N)nc(N)n1 | ≥ 100 µM | 5.91 µM | 29 µM | > 100 µM | 2.54 µM | 54 µM | inactive | inactive | inactive | > 100 µM | inactive | inactive | inactive | inactive | inactive | > 100 µM | inactive | inactive | 39.5 µM | inactive | 
Nc1ccn(C[C@@H](CO)OCP(=O)(O)O)c(=O)n1 [CIDOFOVIR] | 216 µM |  | 1.39 µM | 22.2 µM |  | 2.66 µM |  |  |  | 0.76 µM |  |  |  |  |  | 0.87 µM |  |  | 2.93 µM |  | 
Nc1nc2c(ncn2COCCO)c(=O)[nH]1 [ACYCLOVIR] | > 440 µM |  | 0.18 µM | > 250 µM |  |  |  |  |  |  |  |  |  |  |  |  |  |  |  |  | 
CC(C)(C)C(=O)OCOP(=O)(COCCOc1cc(N)nc(N)n1)OCOC(=O)C(C)(C)C | 16.6 µM | 1.26 µM | 9.5 µM |  | 0.67 µM | 14.5 µM | inactive | inactive | inactive | 36.5 µM | inactive | inactive | inactive | inactive | inactive | 47.4 µM | inactive | inactive | 10 µM | inactive | 
CC(C)OC(=O)OCOP(=O)(O)COCCn1cnc(N)nc1=O |  | 48.9 µM | > 100 µM | > 100 µM | 48.9 µM | > 100 µM | inactive | inactive | inactive | > 100 µM | inactive | inactive | inactive | inactive | inactive | > 100 µM | inactive | inactive | > 100 µM | inactive | 
CC(C)OC(=O)OCOP(=O)(COCCn1cnc(N)nc1=O)OCOC(=O)OC(C)C |  | 23.2 µM | 22 µM | > 100 µM | 15.3 µM | 22 µM | inactive | inactive | inactive | 20 µM | inactive | inactive | inactive | inactive | inactive | 26.2 µM | inactive | inactive | 22 µM | inactive | 
Nc1nc(O)c2ncn(COC(CO)CO)c2n1 [GANCICLOVIR] | ≥ 308 µM |  |  | > 100 µM |  |  |  |  |  |  |  |  |  |  |  |  |  |  |  |  | 
CCCCCCCCCCCCCCCCCCOCCNc1ncn(CCOCP(=O)(OCCOCCCCCCCCCCCCCCCCCC)OCCOCCCCCCCCCCCCCCCCCC)c(=O)n1 |  | 100 µM | > 100 µM | > 100 µM | 44.7 µM | > 100 µM | inactive | inactive | inactive | > 100 µM | inactive | inactive | inactive | inactive | inactive | > 100 µM | inactive | inactive | > 100 µM | inactive | 
CC(C)(C)C(=O)OCOP(=O)(O)COCCn1cnc(N)nc1=O | > 275 µM | 128 µM | 142 µM | > 275 µM | 40.7 µM | 131 µM | inactive | inactive | inactive | 116 µM | inactive | inactive | inactive | inactive | inactive | 123 µM | inactive | inactive | 142 µM | inactive | 
Nc1cc(OCCOCP(=O)(O)O)nc(N)n1 | 90.3 µM | 4.72 µM | 20 µM | > 100 µM | 2.07 µM | 54 µM | inactive | inactive | inactive | > 100 µM | inactive | inactive | inactive | inactive | inactive | > 100 µM | inactive | inactive | 45 µM | inactive | selectivity ratio [21]: 19 to 44; selectivity ratio [22]: 1.72 to 4.5; selectivity ratio [23]: 1.72 to 4.5; selectivity ratio [24]: 1.72 to 4.5; selectivity ratio [25]: 19 to 44
CCOC(=O)[C@H](Cc1ccccc1)NP(=O)(O)COCCn1cnc(N)nc1=O | > 100 µM | > 100 µM | > 100 µM | > 100 µM | > 100 µM | > 100 µM | inactive | inactive | inactive | > 100 µM | inactive | inactive | inactive | inactive | inactive | > 100 µM | inactive | inactive | > 100 µM | inactive | 
COP(=O)(O)COCCn1cnc(N)nc1=O | > 100 µM | > 100 µM | > 100 µM | > 100 µM | > 100 µM | > 100 µM | inactive | inactive | inactive | > 100 µM | inactive | inactive | inactive | inactive | inactive | > 100 µM | inactive | inactive | > 100 µM | inactive | 
CCCCCCCCCCCCCCCCCCOCCOP(=O)(COCCn1cnc(N)nc1=O)OCCOCCCCCCCCCCCCCCCCCC |  | > 0.8 µM | > 100 µM | > 100 µM | > 4 µM | > 100 µM | inactive | inactive | inactive | > 20 µM | inactive | inactive | inactive | inactive | inactive | > 20 µM | inactive | inactive | > 100 µM | inactive | 
